Test results from paper PMC3207261 (European journal of nuclear medicine and molecular imaging, 2010).
Where “and” joins values, the source holds several entries; their conditions need not be identical. Equal entries are not always repeated. Entries after “also recorded” stand apart in the source; their conditions may differ. Where two headings read alike, the source gives them in different places. Marks after values point to notes of the source that are not given here.

What was measured:
[1] = cited from earlier work
[2] = Whole-body PET biodistribution after intravenous injection of ^18F-SP203; assay type: in vivo, humans
How it was run: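 Seven healthy volunteers (3 female, 4 male) received 141±41 MBq i.v. 2-D dynamic whole-body PET covered seven 15-cm bed positions (head to upper thigh) in 16 frames (15 s–4 min), 300 min total, including three 30-min rest periods. OSEM reconstruction with attenuation and scatter correction. Regions were drawn per coronal slice (high-uptake organs) or on summed slices (low-uptake). Uptake was expressed as % injected activity, mean±SD.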

[3] = test system: glutathione S-transferase; conditions: both in vitro and in vivo, via glutathione S-transferase, ref [16]; cited from earlier work
[4] = assay type: in vivo, humans
[5] = test system: mGluR5; conditions: late time points; ref [3]; cited from earlier work
[6] = Radiation absorbed doses by Medical Internal Radiation Dose scheme; assay type: in vivo, humans
How it was run: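 Mean residence times of seven subjects were entered for a 70-kg adult male model. Red marrow residence came from the lumbar vertebrae, with all vertebral activity assigned to marrow, × 100/11.7. […] Bladder used the dynamic model with a 2.4-h voiding interval. Maximal injectable activity was derived from dose per MBq against the annual dose limits.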

[7] = Residence times of source organs from whole-body imaging; assay type: in vivo, humans; conditions: mean±SD
How it was run: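 Residence time = area under each organ's time–activity curve (fraction of injected activity). Decay correction was removed and recovery correction applied (first-frame body activity vs dose-calibrator value). Area was trapezoidal to end of imaging, then physical decay only to infinity. Right-lung activity was scaled by the lung mass ratio 1:1.87. Organs spanning beds used the timing of their main bed position.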

[8] = Radiation dose of other ^18F-labeled radioligands; assay type: in vivo; conditions: approximate effective dose calculated from the reported doses of individual organs
[9] = ref Communication from R.M. Kessler

FC(F)(F)c1nnnn1-c1ccc(OC[18F])c(CN[C@H]2CCCN[C@H]2c2ccccc2)c1 [^18F-SPARQ]
Dose to red marrow ([1]; ref [7]): 15.8 μSv/MBq
Effective dose ([1]; ref [7]): 29.3 μSv/MBq

C=CCN1CCC[C@H]1CNC(=O)c1cc(CCC[18F])cc(OC)c1OC [^18F-Fallypride]
Dose to red marrow [1, 9]: 19.5 μSv/MBq
Effective dose [1, 9]: 21.1 μSv/MBq

N[C@@H](Cc1cc(O)c(O)cc1[18F])C(=O)O [^18F-FDOPA]
Dose to red marrow ([1]; ref [24]): 10.5 μSv/MBq
Effective dose ([1]; ref [24]): 19.9 μSv/MBq

COC(=O)[C@H]1[C@@H](c2ccc(Cl)cc2)C[C@@H]2CC[C@H]1N2CC[18F] [^18F-FECNT]
Dose to red marrow ([1]; ref [21]): 16.1 μSv/MBq
Effective dose ([1]; ref [21]): 15.8 μSv/MBq

Fc1ncccc1OC[C@@H]1CCN1 [^18F-Fluoro-A-85380]
Dose to red marrow ([1]; ref [23]): 14.1 μSv/MBq
Effective dose ([1]; ref [23]): 23.7 μSv/MBq

N#Cc1cc(F)cc(C#Cc2csc(C[18F])n2)c1 [^18F-SP203, 3-fluoro-5-(2-(2-^18F-(fluoromethyl)-thiazol-4-yl)ethynyl)benzonitrile]
Time of peak uptake in brain, kidneys, lungs, heart and spleen ([2]; after injection): ≤ 8 min
Distribution of radioactivity in the skeleton ([2]; bone structures with vs without red marrow): most of the radioactivity was in bone structures that contain red marrow and not in those without red marrow; also recorded: the majority of activity in the human skeleton was in the red marrow rather than in bone itself; also recorded: most of the radioactivity was in bone structures that contain red marrow and not in bones without red marrow
Peak uptake in brain ([2]; brain, seven healthy humans, i.v.): 11 % of injected activity
Radioactivity accumulated in gallbladder (asymptote / maximum) ([2]; gallbladder): 0.9 % of injected activity
Time to reach asymptote / maximum in gallbladder ([2]; gallbladder): ≤ 100 min
Peak uptake in heart ([2]; heart): 3.4 % of injected activity
Defluorination in humans ([2]; judged from distribution of radioactivity in bone structures with various proportions of bone and red marrow): undergoes little defluorination
Peak uptake in liver ([2]; liver, seven healthy humans, i.v.): 12.8±3.4 % of injected activity
Peak uptake in lungs ([2]; lungs): 4.7 % of injected activity and 4.7±1.5 % of injected activity
Radioactivity accumulated in red marrow (asymptote) ([2]; red marrow): 14 % of injected activity
Time to reach asymptote in red marrow ([2]; red marrow): ≤ 100 min
Defluorination in rat brain [3]: defluorinated
Pharmacological effects during the 5-h scan ([4]; 141±41 MBq (1.9±1.0 nmol SP203) i.v., subject reports, ECG, blood pressure, pulse rate, respiration rate): no pharmacological effects
Effects in blood and urine tests ([4]; acquired 7 to 24 h after radioligand injection): no effects were noted
Radioactivity in the skull in human brain imaging [5]: moderate uptake of radioactivity in the skull; also recorded: moderate amount of radioactivity accumulation in the skull
Maximal injectable activity per year ([6]; Europe, effective dose limit 10 mSv per year): no more than 562 MBq
Radiation dose, brain [6]: 127.0 mrem/mCi
Radiation dose, brain ([6]; standard reference man): 34.5 μSv/MBq
Residence time, brain ([7]; brain, seven subjects): 0.192 h and 0.192 ± 0.048 h
Residence time, gallbladder ([7]; gallbladder, seven subjects): 0.018 h and 0.018 ± 0.009 h
Residence time, heart ([7]; heart, seven subjects): 0.024 h and 0.024 ± 0.008 h
Residence time, kidney ([7]; kidney, seven subjects): 0.037 ± 0.004 h
Residence time, liver ([7]; liver, seven subjects): 0.091 h and 0.091 ± 0.015 h
Residence time, lungs ([7]; lungs, seven subjects): 0.065 h and 0.065 ± 0.017 h
Residence time, red marrow ([7]; red marrow (from lumbar vertebrae x 100/11.7)): 0.307 h and 0.307 ± 0.063 h
Residence time, remainder of body ([7]; remainder of body): 1.585 ± 0.147 h
Residence time, spleen ([7]; spleen, seven subjects): 0.014 h and 0.014 ± 0.004 h

CNc1ccc(-c2nc3ccc(O)cc3s2)cc1[18F] [^18F-GE067]
Dose to red marrow ([1]; ref [22]): 15.3 μSv/MBq
Effective dose ([1]; ref [22]): 33.8 μSv/MBq

Cc1cn([C@H]2C[C@H]([18F])[C@@H](CO)O2)c(=O)[nH]c1=O [^18F-Fluorothymidine]
Dose to red marrow ([1]; ref [19]): 24.0 μSv/MBq
Effective dose ([8]; ref [19]): ~15.5^a μSv/MBq

C[C@]12CCC(=O)C[C@@H]1CC[C@@H]1[C@@H]2CC[C@]2(C)[C@@H](O)[C@@H]([18F])C[C@@H]12 [^18F-Fluorodihydrotestosterone]
Dose to red marrow ([1]; ref [20]): 18.7 μSv/MBq
Effective dose ([8]; ref [20]): ~12.5^a μSv/MBq

COC(=O)[C@H]1[C@@H](c2ccc(I)cc2)C[C@@H]2CC[C@H]1N2CCC[18F] [^18F-FPCIT]
Dose to red marrow ([1]; ref [25]): 5.1 μSv/MBq
Effective dose ([8]; ref [25]): ~8.6^a μSv/MBq
